Test results as given in PMC5746459 (Journal of medicinal chemistry, 2017).
pKi: −log10 of the molar value. Entries after “also recorded” stand apart in the source; their conditions may differ. Where a name gives a salt, the structure may show the parent alone.

What was measured:
human DAT (hDAT) WT = human DAT (hDAT) WT (Homo sapiens, UniProt Q01959); experiment: [3H]DA uptake inhibition in COS7 cells transiently expressing DAT WT; format: cell-based
[1] = Phase I metabolic stability in mouse liver microsomes; format: in vitro ADME; conditions: mouse liver microsomes with and without NADPH
In short: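 Test compound at 10 uM final was incubated in triplicate with 0.5 mg/mL mouse liver microsomes in 100 mM potassium phosphate, pH 7.4. The NADPH regenerating system contained 1.3 mM NADPH, 3.3 mM glucose 6-phosphate, 3.3 mM MgCl2, 0.4 U/mL glucose-6-phosphate dehydrogenase and sodium citrate. Reactions were started by adding microsomes, with cofactor-free controls. Percent remaining over time was measured by LC/MS/MS; mean ± S.E.M., n=3 per time point.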

Swiss Webster mice [2] = experiment: Locomotor activity in mice; format: in vivo, mouse; conditions: i.p., 1 h session; for effect on locomotor activity: cocaine 5–40 mg/kg, 10a 3–56 mg/kg
Swiss Webster mice [3] = experiment: Drug discrimination, mice trained to discriminate cocaine from saline; format: in vivo, mouse; conditions: for overall group response rate, % of control performance: mice, drug discrimination sessions, all doses tested
mice = conditions: previous studies; cited from earlier work

Sequence of human DAT (hDAT) WT (Q01959 whole entry): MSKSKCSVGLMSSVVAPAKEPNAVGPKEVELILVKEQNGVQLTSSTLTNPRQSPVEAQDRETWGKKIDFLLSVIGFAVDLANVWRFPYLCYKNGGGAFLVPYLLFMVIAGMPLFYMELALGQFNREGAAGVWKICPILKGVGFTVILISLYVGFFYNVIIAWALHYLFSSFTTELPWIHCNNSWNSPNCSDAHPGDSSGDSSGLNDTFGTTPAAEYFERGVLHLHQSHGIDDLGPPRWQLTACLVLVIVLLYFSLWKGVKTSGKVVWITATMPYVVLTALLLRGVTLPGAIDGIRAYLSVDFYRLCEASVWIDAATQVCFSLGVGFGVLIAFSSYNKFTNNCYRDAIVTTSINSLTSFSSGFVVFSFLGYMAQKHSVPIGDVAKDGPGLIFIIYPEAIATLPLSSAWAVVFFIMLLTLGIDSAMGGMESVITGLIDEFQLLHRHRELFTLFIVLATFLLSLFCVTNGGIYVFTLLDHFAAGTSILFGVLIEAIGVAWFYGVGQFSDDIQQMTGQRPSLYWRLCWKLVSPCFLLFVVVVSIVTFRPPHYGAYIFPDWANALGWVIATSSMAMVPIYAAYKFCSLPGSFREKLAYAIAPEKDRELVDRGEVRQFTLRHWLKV

SMILES: CN(C)CCN1C2CCC1CC(OC(c1ccc(F)cc1)c1ccc(F)cc1)C2 (stereo not shown) [10a, 2-(3-(bis(4-fluorophenyl)methoxy)-8-azabicyclo[3.2.1]octan-8-yl)-N,N-dimethylethanamine Oxalate]
- DA uptake inhibition potency relative to cocaine (times higher) (human DAT (hDAT) WT): > 4
- Phase I metabolic stability [1]: complete stability under all conditions
- effect on locomotor activity (Swiss Webster mice [2]): None of the doses of 10a significantly increased activity counts more than vehicle; also recorded: failed to produce a significant increase in locomotor activity; also recorded: did not significantly increase locomotor activity
- substitution for cocaine discriminative stimulus (Swiss Webster mice [3]; mice trained with cocaine 10 mg/kg vs saline, 5 or 30 min pretreatment): failed to substitute for cocaine; also recorded: did not generalize to the cocaine discriminative stimulus
- overall group response rate, % of control performance (Swiss Webster mice [3]): ≥ 50%

SMILES: CN(C)CCN1C2CCC1CC(NC(c1ccc(F)cc1)c1ccc(F)cc1)C2 (stereo not shown) [10b, N-(Bis(4-fluorophenyl)methyl)-8-(2-(dimethylamino)ethyl)-8-azabicyclo[3.2.1]octan-3-amine Oxalate]
- DA uptake inhibition potency relative to cocaine (times higher) (human DAT (hDAT) WT): > 4

SMILES: NCCc1ccc(O)c(O)c1 [Dopamine, reference compound]
- Km (human DAT (hDAT) WT; read-out: DAT WT, Dopamine (kM), [3H]DA uptake, COS7 cells transiently expressing DAT WT, mean [s.e.m. interval]): 0.999 µM

SMILES: CN1[C@H]2CC[C@@H]1[C@@H](c1cc(-c3ccccc3)no1)[C@H](OC(c1ccc(F)cc1)c1ccc(F)cc1)C2 [S-(+)-19a, S-(+)-2β-(3-Phenylisoxazol-5-yl)-3α-[bis(4-fluorophenyl)methoxy]tropane]
- pKi (human DAT (hDAT) WT; read-out: DAT WT Ki, [3H]DA uptake inhibition, COS7 cells transiently expressing DAT WT, mean [s.e.m. interval]): 6.67

SMILES: COC(=O)[C@H]1[C@@H](OC(=O)c2ccccc2)C[C@@H]2CC[C@H]1N2C [compound 1, cocaine, reference compound]
- maximum locomotor activity, % of activity counts compared to vehicle (Swiss Webster mice [2]; 20 and 40 mg/kg): ≈ 300%
- effect on locomotor activity (Swiss Webster mice [2]): dose-dependently increased locomotion
- overall group response rate, % of control performance (Swiss Webster mice [3]): ≥ 50%

SMILES: Cc1ccc(C2CC3CCC(C2c2cc(-c4ccc(Cl)cc4)no2)N3C)cc1 (stereo not shown) [compound 5]
- stimulation of locomotor activity (mice): fails to stimulate locomotor activity in mice

SMILES: Cc1ccc(-c2cc(C3C(c4ccc(Cl)cc4)CC4CCC3N4C)on2)cc1 (stereo not shown) [compound 6]
- stimulation of locomotor activity (mice): does stimulate locomotion
